{"source": "ChEMBL document CHEMBL5696442", "about": "“Discovery of type II inhibitors of TGFβ-activated kinase 1 (TAK1) and mitogen-activated protein kinase kinase kinase kinase 2 (MAP4K2)” (J Med Chem, 2015)", "key": {"[1]": {"molecular_target": "Serine/threonine-protein kinase WNK2 (Homo sapiens) (UniProt Q9Y3S1)", "test": "Inhibition of Wnk2 ACT labeling site in human Huh-7 cells at 1 uM by KiNativ Profiling analysis relative to control", "type": "cell-based"}, "[2]": {"molecular_target": "Cyclin-dependent kinase 6 (Homo sapiens) (UniProt Q00534)", "sequence (Q00534 whole entry)": "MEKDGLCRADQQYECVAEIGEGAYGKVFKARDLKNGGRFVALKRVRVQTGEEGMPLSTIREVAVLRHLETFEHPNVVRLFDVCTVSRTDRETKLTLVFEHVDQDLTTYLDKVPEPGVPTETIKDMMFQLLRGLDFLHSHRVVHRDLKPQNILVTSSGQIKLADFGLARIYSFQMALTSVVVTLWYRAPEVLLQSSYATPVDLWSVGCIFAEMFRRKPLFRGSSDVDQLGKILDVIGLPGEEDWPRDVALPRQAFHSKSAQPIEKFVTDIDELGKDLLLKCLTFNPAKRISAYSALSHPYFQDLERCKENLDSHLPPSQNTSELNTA", "test": "Inhibition of CDK6 Lys2 labeling site in human Huh-7 cell lysate at 1 uM by KiNativ Profiling analysis relative to control", "type": "subcellular"}, "[3]": {"molecular_target": "Serine/threonine-protein kinase 25 (Homo sapiens) (UniProt O00506)", "sequence (O00506 whole entry, looked up)": "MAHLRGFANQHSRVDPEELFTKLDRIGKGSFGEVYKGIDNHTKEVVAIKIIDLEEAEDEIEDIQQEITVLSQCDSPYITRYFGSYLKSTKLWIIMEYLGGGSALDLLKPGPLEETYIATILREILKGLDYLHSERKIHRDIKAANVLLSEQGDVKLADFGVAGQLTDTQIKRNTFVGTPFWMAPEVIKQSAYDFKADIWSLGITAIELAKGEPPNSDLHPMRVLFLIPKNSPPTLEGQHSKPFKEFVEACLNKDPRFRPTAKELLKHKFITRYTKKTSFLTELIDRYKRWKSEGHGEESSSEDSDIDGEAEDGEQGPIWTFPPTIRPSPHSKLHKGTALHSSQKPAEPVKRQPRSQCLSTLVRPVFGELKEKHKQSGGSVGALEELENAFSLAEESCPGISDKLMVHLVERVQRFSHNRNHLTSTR", "test": "Inhibition of YSK1 Lys2 labeling site in human Huh-7 cells at 1 uM by KiNativ Profiling analysis relative to control", "type": "cell-based"}, "[4]": {"molecular_target": "T1, Serine/threonine-protein kinase D2 (Homo sapiens) (UniProt Q9BZL6)", "T1 sequence (whole entry)": "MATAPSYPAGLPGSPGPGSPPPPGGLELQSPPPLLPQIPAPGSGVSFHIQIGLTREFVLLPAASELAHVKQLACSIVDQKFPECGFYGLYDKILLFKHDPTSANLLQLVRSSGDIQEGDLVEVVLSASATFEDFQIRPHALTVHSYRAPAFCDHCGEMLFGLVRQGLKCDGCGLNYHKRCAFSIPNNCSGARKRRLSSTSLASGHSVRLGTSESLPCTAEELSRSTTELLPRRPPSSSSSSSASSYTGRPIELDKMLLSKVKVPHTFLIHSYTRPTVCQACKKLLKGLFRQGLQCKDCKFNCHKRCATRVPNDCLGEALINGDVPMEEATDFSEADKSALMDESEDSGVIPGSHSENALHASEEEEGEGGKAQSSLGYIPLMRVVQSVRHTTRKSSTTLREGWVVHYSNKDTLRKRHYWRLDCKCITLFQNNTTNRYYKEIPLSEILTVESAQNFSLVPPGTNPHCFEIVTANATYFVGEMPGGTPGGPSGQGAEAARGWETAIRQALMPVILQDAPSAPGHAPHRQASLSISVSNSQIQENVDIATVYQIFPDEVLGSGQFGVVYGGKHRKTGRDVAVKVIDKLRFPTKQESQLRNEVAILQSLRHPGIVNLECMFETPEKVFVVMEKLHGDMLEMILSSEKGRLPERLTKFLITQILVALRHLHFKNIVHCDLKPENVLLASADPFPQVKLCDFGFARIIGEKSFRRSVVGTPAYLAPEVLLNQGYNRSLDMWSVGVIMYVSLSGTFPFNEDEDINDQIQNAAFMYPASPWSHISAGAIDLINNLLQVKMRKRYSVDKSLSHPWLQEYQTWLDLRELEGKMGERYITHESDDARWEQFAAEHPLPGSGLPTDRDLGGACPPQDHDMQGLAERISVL", "test": "Inhibition of PKD2 Lys2 labeling site in human Huh-7 cells at 1 uM by KiNativ Profiling analysis relative to control", "type": "cell-based"}, "[5]": {"molecular_target": "Mitogen-activated protein kinase 14 (Homo sapiens, UniProt Q16539)", "sequence (Q16539 whole entry)": "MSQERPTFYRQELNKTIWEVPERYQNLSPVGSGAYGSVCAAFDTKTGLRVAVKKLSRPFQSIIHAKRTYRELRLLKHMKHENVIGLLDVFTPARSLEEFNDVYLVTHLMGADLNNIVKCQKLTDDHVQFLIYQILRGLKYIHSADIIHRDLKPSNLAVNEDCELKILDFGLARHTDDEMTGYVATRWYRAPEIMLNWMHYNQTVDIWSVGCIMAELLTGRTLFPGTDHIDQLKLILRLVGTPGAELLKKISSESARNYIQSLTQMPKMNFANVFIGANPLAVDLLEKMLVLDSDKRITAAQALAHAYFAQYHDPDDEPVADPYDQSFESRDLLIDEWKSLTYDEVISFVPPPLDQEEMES", "test": "Inhibition of p38a in human Huh-7 cells at 10 uM by KiNativ Profiling analysis relative to control", "type": "cell-based"}, "[6]": {"molecular_target": "Casein kinase II subunit alpha (Homo sapiens) (UniProt P68400)", "sequence (P68400 whole entry, looked up)": "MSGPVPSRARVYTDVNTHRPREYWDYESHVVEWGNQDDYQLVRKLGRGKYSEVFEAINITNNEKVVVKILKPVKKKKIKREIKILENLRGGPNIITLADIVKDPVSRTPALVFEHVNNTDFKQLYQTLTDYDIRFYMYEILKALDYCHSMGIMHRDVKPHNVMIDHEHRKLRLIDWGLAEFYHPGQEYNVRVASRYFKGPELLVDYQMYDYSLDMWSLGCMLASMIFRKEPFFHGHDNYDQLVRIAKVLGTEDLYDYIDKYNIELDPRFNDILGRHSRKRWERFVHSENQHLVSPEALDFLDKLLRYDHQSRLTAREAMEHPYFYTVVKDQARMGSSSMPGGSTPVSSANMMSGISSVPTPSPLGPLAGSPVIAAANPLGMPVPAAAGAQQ", "test": "Inhibition of CK2a1 in human Huh-7 cells at 1 uM by KiNativ Profiling analysis relative to control", "type": "cell-based"}, "[7]": {"test": "Inhibition of […] ATP labeling site in human Huh-7 cells at 1 uM by KiNativ Profiling analysis relative to control", "settings": "condition cancer"}, "[8]": {"molecular_target": "Tyrosine-protein kinase CSK (Homo sapiens, UniProt P41240)", "sequence (P41240 2-450 limits assumed)": "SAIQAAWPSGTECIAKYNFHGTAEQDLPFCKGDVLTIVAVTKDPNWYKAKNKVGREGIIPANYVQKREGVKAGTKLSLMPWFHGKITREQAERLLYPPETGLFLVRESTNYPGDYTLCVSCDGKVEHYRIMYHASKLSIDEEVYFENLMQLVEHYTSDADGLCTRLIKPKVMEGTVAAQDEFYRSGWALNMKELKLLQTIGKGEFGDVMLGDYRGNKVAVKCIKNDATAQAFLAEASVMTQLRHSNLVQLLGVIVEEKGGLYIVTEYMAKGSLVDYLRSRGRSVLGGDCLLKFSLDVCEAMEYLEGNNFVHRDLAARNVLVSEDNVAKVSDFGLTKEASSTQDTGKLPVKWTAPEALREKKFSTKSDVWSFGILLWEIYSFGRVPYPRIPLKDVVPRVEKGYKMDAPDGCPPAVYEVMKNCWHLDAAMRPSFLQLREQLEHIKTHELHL", "test": "Inhibition of CSK ACT labeling site harbouring VSDFGLTKEASSTQDTGKLPVK in human A-375 cells at 0.5 uM by KiNativ Profiling analysis relative to control", "type": "cell-based"}, "[9]": {"molecular_target": "Serine/threonine-protein kinase/endoribonuclease IRE1 (Homo sapiens) (UniProt O75460)", "sequence (O75460 19-977 limits assumed)": "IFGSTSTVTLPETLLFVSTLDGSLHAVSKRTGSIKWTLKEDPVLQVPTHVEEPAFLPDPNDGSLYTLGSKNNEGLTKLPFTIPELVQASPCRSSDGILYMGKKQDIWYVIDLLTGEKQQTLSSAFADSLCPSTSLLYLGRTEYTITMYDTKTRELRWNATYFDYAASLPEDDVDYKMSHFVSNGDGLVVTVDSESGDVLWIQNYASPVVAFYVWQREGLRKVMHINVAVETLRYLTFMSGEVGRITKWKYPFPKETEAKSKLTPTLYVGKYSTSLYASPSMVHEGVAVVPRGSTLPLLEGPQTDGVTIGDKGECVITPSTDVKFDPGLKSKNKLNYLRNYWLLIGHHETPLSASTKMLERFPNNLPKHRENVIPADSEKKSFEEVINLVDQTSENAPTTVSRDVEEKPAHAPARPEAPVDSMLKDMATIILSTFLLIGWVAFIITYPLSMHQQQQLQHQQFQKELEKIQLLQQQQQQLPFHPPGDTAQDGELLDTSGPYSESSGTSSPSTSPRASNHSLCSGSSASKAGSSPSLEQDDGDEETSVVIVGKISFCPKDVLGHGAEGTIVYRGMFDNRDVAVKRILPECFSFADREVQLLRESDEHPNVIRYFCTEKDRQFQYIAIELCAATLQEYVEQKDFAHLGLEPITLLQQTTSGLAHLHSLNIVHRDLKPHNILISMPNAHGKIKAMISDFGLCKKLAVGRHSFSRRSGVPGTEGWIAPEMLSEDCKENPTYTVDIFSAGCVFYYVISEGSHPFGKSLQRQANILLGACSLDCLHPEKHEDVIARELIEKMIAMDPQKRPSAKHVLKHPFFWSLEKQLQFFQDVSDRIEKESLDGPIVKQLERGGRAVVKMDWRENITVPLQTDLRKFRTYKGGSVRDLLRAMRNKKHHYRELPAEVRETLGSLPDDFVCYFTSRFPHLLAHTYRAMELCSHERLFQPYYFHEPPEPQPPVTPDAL", "test": "Inhibition of IRE1 Lys2 labeling site in human A-375 cells at 5 uM by KiNativ Profiling analysis relative to control", "type": "cell-based"}, "[10]": {"molecular_target": "MAP kinase-interacting serine/threonine-protein kinase 2 (Homo sapiens) (UniProt Q9HBH9)", "sequence (Q9HBH9 whole entry, looked up)": "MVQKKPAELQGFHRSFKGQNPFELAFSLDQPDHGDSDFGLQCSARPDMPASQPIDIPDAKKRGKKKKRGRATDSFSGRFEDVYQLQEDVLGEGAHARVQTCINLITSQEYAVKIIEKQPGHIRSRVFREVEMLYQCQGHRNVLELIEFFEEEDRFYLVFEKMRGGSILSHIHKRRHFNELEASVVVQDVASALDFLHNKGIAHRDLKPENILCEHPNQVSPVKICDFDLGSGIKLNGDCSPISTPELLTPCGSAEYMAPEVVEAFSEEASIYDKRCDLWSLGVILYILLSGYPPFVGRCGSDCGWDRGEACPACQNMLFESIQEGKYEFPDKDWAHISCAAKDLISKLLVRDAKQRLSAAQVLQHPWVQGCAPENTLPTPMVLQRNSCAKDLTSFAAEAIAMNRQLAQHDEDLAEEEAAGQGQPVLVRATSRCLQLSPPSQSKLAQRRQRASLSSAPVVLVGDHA", "test": "Inhibition of MKNK2 (unknown origin) at 10 uM by Ambit Kinomescan binding assay relative to control"}, "[11]": {"molecular_target": "Casein kinase I isoform delta (Homo sapiens) (UniProt P48730)", "sequence (P48730 whole entry, looked up, canonical isoform)": "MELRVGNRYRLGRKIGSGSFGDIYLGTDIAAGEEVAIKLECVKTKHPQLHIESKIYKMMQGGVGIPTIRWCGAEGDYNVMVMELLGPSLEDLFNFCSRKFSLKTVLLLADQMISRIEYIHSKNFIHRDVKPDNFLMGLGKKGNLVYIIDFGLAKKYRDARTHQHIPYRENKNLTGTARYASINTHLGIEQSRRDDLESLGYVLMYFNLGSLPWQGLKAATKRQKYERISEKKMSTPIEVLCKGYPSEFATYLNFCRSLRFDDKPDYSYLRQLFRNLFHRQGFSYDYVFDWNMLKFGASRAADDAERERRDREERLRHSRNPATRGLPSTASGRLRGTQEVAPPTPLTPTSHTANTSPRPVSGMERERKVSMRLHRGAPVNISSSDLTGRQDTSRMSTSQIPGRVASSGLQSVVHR", "test": "Inhibition of CSNK1D (unknown origin) at 1 uM by Ambit Kinomescan binding assay relative to control", "method_in_brief": "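In vitro ATP-site competition binding assay against a panel of over 420 kinases (KinomeScan), with compound tested at 10 or 1 μM.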"}, "[12]": {"system": "Tyrosine-protein kinase ABL1 (Homo sapiens), P00519 [T315I]", "test": "Inhibition of nonphosphorylated ABL1 T315I mutant (unknown origin) at 1 uM by Ambit Kinomescan binding assay relative to control"}, "[13]": {"molecular_target": "Tyrosine-protein kinase Srms (Homo sapiens) (UniProt Q9H3Y6)", "sequence (Q9H3Y6 whole entry)": "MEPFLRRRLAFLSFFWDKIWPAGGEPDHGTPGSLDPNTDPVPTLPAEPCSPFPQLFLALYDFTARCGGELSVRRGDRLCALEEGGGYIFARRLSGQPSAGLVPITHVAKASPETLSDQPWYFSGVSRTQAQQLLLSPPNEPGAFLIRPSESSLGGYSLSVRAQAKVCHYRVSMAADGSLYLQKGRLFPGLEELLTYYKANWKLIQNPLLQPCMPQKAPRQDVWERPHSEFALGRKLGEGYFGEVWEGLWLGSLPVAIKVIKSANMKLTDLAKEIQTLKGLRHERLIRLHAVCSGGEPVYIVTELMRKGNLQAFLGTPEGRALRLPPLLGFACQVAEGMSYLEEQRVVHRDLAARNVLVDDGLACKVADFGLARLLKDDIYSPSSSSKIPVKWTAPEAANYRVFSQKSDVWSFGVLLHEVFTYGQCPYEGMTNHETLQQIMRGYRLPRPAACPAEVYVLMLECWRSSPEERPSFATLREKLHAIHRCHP", "test": "Inhibition of SRMS (unknown origin) at 1 uM by Ambit Kinomescan binding assay relative to control"}, "[14]": {"molecular_target": "SRSF protein kinase 2 (Homo sapiens) (UniProt P78362)", "sequence (P78362 whole entry, looked up)": "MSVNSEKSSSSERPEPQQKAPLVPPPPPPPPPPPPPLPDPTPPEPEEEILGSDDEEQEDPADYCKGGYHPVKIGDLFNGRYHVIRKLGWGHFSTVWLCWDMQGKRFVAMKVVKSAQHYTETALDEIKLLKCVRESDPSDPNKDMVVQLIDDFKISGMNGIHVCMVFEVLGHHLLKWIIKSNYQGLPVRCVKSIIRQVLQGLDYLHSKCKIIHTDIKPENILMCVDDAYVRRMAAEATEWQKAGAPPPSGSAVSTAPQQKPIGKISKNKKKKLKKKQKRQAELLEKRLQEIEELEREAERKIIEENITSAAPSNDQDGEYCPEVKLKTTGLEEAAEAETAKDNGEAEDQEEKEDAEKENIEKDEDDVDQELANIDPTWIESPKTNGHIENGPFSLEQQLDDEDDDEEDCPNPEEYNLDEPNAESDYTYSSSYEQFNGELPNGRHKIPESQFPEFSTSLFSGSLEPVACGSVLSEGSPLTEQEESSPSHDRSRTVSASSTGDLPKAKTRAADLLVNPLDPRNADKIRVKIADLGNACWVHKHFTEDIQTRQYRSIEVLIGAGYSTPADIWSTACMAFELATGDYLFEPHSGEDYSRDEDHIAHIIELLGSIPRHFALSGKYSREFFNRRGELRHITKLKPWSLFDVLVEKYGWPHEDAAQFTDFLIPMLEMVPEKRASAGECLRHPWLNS", "test": "Inhibition of SRPK2 (unknown origin) at 1 uM by Ambit Kinomescan binding assay relative to control"}}, "note": "Calls of active or inactive are those of the source. The rule behind the calls is not given here."}
{"molecule": "CNc1cc(Oc2cc(C(=O)Nc3cc(N4CCN(C)CC4)cc(C(F)(F)F)c3)ccc2C)ncn1", "values": [{"measurement": "inhibition", "setting": "[1]", "value": 21.6, "unit": "%"}, {"measurement": "inhibition", "setting": "[2]", "value": -1.9, "unit": "%"}, {"measurement": "inhibition", "setting": "[3]", "value": 25.2, "unit": "%"}, {"measurement": "inhibition", "setting": "[4]", "value": 9, "unit": "%"}]}
{"molecule": "CCN1CCN(Cc2ccc(NC(=O)c3ccc(C)c(Oc4ccnc5[nH]ccc45)c3)cc2C(F)(F)F)CC1", "values": [{"measurement": "inhibition", "setting": "[5]", "value": 98.5, "unit": "%"}, {"measurement": "inhibition", "setting": "[6]", "value": 16, "unit": "%"}, {"measurement": "inhibition at 1 µM", "setting": "[7]", "value": -3.2, "unit": "%"}, {"measurement": "inhibition", "setting": "[8]", "value": 36.5, "unit": "%"}, {"measurement": "inhibition", "setting": "[9]", "value": -5.7, "unit": "%"}, {"measurement": "inhibition", "setting": "[10]", "value": "inactive"}]}
{"molecule": "CCN1CCN(Cc2ccc(NC(=O)c3ccc(C)c(/C=C/c4cnc5[nH]ccc5c4OC)c3)cc2C(F)(F)F)CC1", "values": [{"measurement": "inhibition", "setting": "[11]", "value": 84, "unit": "%"}, {"measurement": "inhibition", "setting": "[12]", "value": 11, "unit": "%"}, {"measurement": "inhibition", "setting": "[13]", "value": 34, "unit": "%"}, {"measurement": "inhibition", "setting": "[14]", "value": 76, "unit": "%"}]}
